Laboratory results reported in ChEMBL document CHEMBL1629431, “Synthesis and antitumor activity of some 2, 3-disubstituted quinazolin-4(3H)-ones and 4, 6- disubstituted- 1, 2, 3, 4-tetrahydroquinazolin-2H-ones” (2010).

Tests used:
Type in all cases: functional
SK-MEL-28 = test: Growth inhibition of human SK-MEL-28 cells at 10 uM after 48 hrs by coulter counter method; details: SK-MEL-28, 48 h, read-out: GI
Procedure, shortened: (§1)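 Single high-dose NCI 60-cell-line panel screen across nine tumor subpanels. Test solutions (0.2 mL) were added in duplicate to wells holding 1.8 mL of culture at 6 × 10⁴ cells/mL. Controls got PBS and DMSO at identical dilutions. Incubation was 48 h at 37 °C in humidified 5% CO₂. Cells were diluted 10-fold in saline, Coulter-counted and dilution-corrected. Results were expressed as percent growth inhibition versus control.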

SR = test: Growth inhibition of human SR cells at 10 uM after 48 hrs by coulter counter method; details: read-out: GI; procedure, shortened: as §1
MOLT-4 = test: Growth inhibition of human MOLT4 cells at 10 uM after 48 hrs by coulter counter method; details: MOLT-4, 48 h, read-out: GI; procedure, shortened: as §1
A549 = test: Growth inhibition of human A549 cells at 10 uM after 48 hrs by coulter counter method; details: A549, 48 h, read-out: GI; procedure, shortened: as §1
OVCAR-4 = test: Growth inhibition of human OVCAR4 cells at 10 uM after 48 hrs by coulter counter method; details: OVCAR-4, 48 h, read-out: GI; procedure, shortened: as §1
SF-268 = test: Growth inhibition of human SF268 cells at 10 uM after 48 hrs by coulter counter method; details: SF-268, 48 h, read-out: GI; procedure, shortened: as §1
OVCAR-8 = test: Growth inhibition of human OVCAR8 cells at 10 uM after 48 hrs by coulter counter method; details: OVCAR-8, 48 h, read-out: GI; procedure, shortened: as §1
NCI-H226 = test: Growth inhibition of human NCI-H226 cells at 10 uM after 48 hrs by coulter counter method; details: NCI-H226, 48 h, read-out: GI; procedure, shortened: as §1
KM12 = test: Growth inhibition of human KM12 cells at 10 uM after 48 hrs by coulter counter method; details: KM12, 48 h, read-out: GI; procedure, shortened: as §1
SF-539 = test: Growth inhibition of human SF539 cells at 10 uM after 48 hrs by coulter counter method; details: SF-539, 48 h, read-out: GI; procedure, shortened: as §1
SK-MEL-2 = test: Growth inhibition of human SK-MEL-2 cells at 10 uM after 48 hrs by coulter counter method; details: SK-MEL-2, 48 h, read-out: GI; procedure, shortened: as §1
SNB-75 = test: Growth inhibition of human SNB75 cells at 10 uM after 48 hrs by coulter counter method; details: SNB-75, 48 h, read-out: GI; procedure, shortened: as §1
U-251 = test: Growth inhibition of human U251 cells at 10 uM after 48 hrs by coulter counter method; details: U-251, 48 h, read-out: GI; procedure, shortened: as §1
SK-OV-3 = test: Growth inhibition of human SKOV3 cells at 10 uM after 48 hrs by coulter counter method; details: SK-OV-3, 48 h, read-out: GI; procedure, shortened: as §1
HL-60(TB) = test: Growth inhibition of human HL-60(TB) cells at 10 uM after 48 hrs by coulter counter method; details: HL-60, 48 h, read-out: GI
Procedure, shortened: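 Part of the NCI 60-cell-line single-high-dose panel. Cells were seeded at 6 × 10⁴ cells/mL with test solution in duplicate wells, alongside PBS/DMSO controls at identical dilutions. Plates were held 48 h at 37 °C in a humidified 5% CO₂ incubator. Cells were then diluted 10-fold in saline and counted by Coulter counter, with counts corrected for dilution. Results are percent growth of treated cells, reported as GI %.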

[1] = Growth inhibition of human Hs 578T cells at 10 uM after 48 hrs by coulter counter method; details: read-out: GI; procedure, shortened: as §1
CAKI-1 = test: Growth inhibition of human Caki1 cells at 10 uM after 48 hrs by coulter counter method; details: CAKI-1, 48 h, read-out: GI; procedure, shortened: as §1
HT-29 = test: Growth inhibition of human HT-29 cells at 10 uM after 48 hrs by coulter counter method; details: HT-29, 48 h, read-out: GI; procedure, shortened: as §1
MDA-MB-468 = test: Growth inhibition of human MDA-MB-468 cells at 10 uM after 48 hrs by coulter counter method; details: MDA-MB-468, 48 h, read-out: GI; procedure, shortened: as §1
NCI-H522 = test: Growth inhibition of human NCI-H522 cells at 10 uM after 48 hrs by coulter counter method; details: NCI-H522, 48 h, read-out: GI; procedure, shortened: as §1
UACC-62 = test: Growth inhibition of human UACC62 cells at 10 uM after 48 hrs by coulter counter method; details: UACC-62, 48 h, read-out: GI; procedure, shortened: as §1
K562 = test: Growth inhibition of human K562 cells at 10 uM after 48 hrs by coulter counter method; details: K562, 48 h, read-out: GI; procedure, shortened: as §1
BT-549 = test: Growth inhibition of human BT549 cells at 10 uM after 48 hrs by coulter counter method; details: BT-549, 48 h, read-out: GI; procedure, shortened: as §1
COLO 205 = test: Growth inhibition of human COLO205 cells at 10 uM after 48 hrs by coulter counter method; details: COLO 205, 48 h, read-out: GI; procedure, shortened: as §1
M14 = test: Growth inhibition of human M14 cells at 10 uM after 48 hrs by coulter counter method; details: M14, 48 h, read-out: GI; procedure, shortened: as §1
T47D = test: Growth inhibition of human T47D cells at 10 uM after 48 hrs by coulter counter method; details: read-out: GI; procedure, shortened: as §1
MDA-MB-231 = test: Growth inhibition of human MDA-MB-231 cells at 10 uM after 48 hrs by coulter counter method; details: MDA-MB-231, 48 h, read-out: GI; procedure, shortened: as §1
PC-3 = test: Growth inhibition of human PC3 cells at 10 uM after 48 hrs by coulter counter method; details: PC-3, 48 h, read-out: GI; procedure, shortened: as §1
IGROV-1 = test: Growth inhibition of human IGROV1 cells at 10 uM after 48 hrs by coulter counter method; details: IGROV-1, 48 h, read-out: GI; procedure, shortened: as §1
MCF7 = test: Growth inhibition of human MCF7 cells at 10 uM after 48 hrs by coulter counter method; details: MCF7, 48 h, read-out: GI; procedure, shortened: as §1
786-0 = test: Growth inhibition of human 786-0 cells at 10 uM after 48 hrs by coulter counter method; details: 786-0, 48 h, read-out: GI; procedure, shortened: as §1
SN12C = test: Growth inhibition of human SN12C cells at 10 uM after 48 hrs by coulter counter method; details: read-out: GI; procedure, shortened: as §1
NCI-H23 = test: Growth inhibition of human NCI-H23 cells at 10 uM after 48 hrs by coulter counter method; details: NCI-H23, 48 h, read-out: GI; procedure, shortened: as §1
HCT-116 = test: Growth inhibition of human HCT116 cells at 10 uM after 48 hrs by coulter counter method; details: HCT-116, 48 h, read-out: GI; procedure, shortened: as §1
HOP-92 = test: Growth inhibition of human HOP92 cells at 10 uM after 48 hrs by coulter counter method; details: HOP-92, 48 h, read-out: GI; procedure, shortened: as §1
CCRF-CEM = test: Growth inhibition of human CCRF-CEM cells at 10 uM after 48 hrs by coulter counter method; details: read-out: GI; procedure, shortened: as §1
UO-31 = test: Growth inhibition of human UO31 cells at 10 uM after 48 hrs by coulter counter method; details: UO-31, 48 h, read-out: GI; procedure, shortened: as §1

SMILES | inhibition of growth at 10 µM (SK-MEL-28) | inhibition of growth at 10 µM (SR) | inhibition of growth at 10 µM (MOLT-4) | inhibition of growth at 10 µM (A549) | inhibition of growth at 10 µM (OVCAR-4) | inhibition of growth at 10 µM (SF-268) | inhibition of growth at 10 µM (OVCAR-8) | inhibition of growth at 10 µM (NCI-H226) | inhibition of growth at 10 µM (KM12) | inhibition of growth at 10 µM (SF-539) | inhibition of growth at 10 µM (SK-MEL-2) | inhibition of growth at 10 µM (SNB-75) | inhibition of growth at 10 µM (U-251) | inhibition of growth at 10 µM (SK-OV-3) | inhibition of growth at 10 µM (HL-60(TB)) | inhibition of growth at 10 µM [1] | inhibition of growth at 10 µM (CAKI-1) | inhibition of growth at 10 µM (HT-29) | inhibition of growth at 10 µM (MDA-MB-468) | inhibition of growth at 10 µM (NCI-H522) | also measured
NS(=O)(=O)c1ccc(Nc2nc3ccccc3c(=O)n2-c2ccc(Cl)cc2)cc1 | 30% | 30.2% | 38.1% | 30% | 30% | 30% | 30% | 30% | 30% | 30% | 30% | 30% | 30% | 30% | 30% | 30% | 30% | 30% | 30% | 30% | inhibition of growth at 10 µM (UACC-62): 30%; inhibition of growth at 10 µM (K562): 34.3%; inhibition of growth at 10 µM (BT-549): 30%; inhibition of growth at 10 µM (COLO 205): 30%; inhibition of growth at 10 µM (M14): 30%; inhibition of growth at 10 µM (T47D): 30%; inhibition of growth at 10 µM (MDA-MB-231): 30%; inhibition of growth at 10 µM (PC-3): 30%; inhibition of growth at 10 µM (IGROV-1): 30%; inhibition of growth at 10 µM (MCF7): 30%; inhibition of growth at 10 µM (786-0): 30%; inhibition of growth at 10 µM (SN12C): 30%; inhibition of growth at 10 µM (NCI-H23): 30%; inhibition of growth at 10 µM (HCT-116): 33.6%; inhibition of growth at 10 µM (HOP-92): 30%; inhibition of growth at 10 µM (CCRF-CEM): 30%; inhibition of growth at 10 µM (UO-31): 30%
COc1ccc(-n2c(Nc3ccc(S(N)(=O)=O)cc3)nc3ccccc3c2=O)cc1 | 30% | 30% | 30% | 30% | 30% | 30% | 30% | 30% | 30% | 30% | 30% | 30% | 30% | 30% | 30% | 30% | 30% | 30% | 37.5% | 30% | inhibition of growth at 10 µM (UACC-62): 30%; inhibition of growth at 10 µM (K562): 47.1%; inhibition of growth at 10 µM (BT-549): 30%; inhibition of growth at 10 µM (COLO 205): 30%; inhibition of growth at 10 µM (M14): 30%; inhibition of growth at 10 µM (T47D): 30%; inhibition of growth at 10 µM (MDA-MB-231): 30%; inhibition of growth at 10 µM (PC-3): 30%; inhibition of growth at 10 µM (IGROV-1): 30%; inhibition of growth at 10 µM (MCF7): 30%; inhibition of growth at 10 µM (786-0): 30%; inhibition of growth at 10 µM (SN12C): 30%; inhibition of growth at 10 µM (NCI-H23): 30%; inhibition of growth at 10 µM (HCT-116): 36.7%; inhibition of growth at 10 µM (HOP-92): 30%; inhibition of growth at 10 µM (CCRF-CEM): 30%; inhibition of growth at 10 µM (UO-31): 30%
